Experimental data as given in ChEMBL document CHEMBL4371075, “α-Amino Diphenyl Phosphonates as Novel Inhibitors of Escherichia coli ClpP Protease” (J Med Chem, 2019).
Calls of active or inactive are those of the source. The calls are words filed in the database; no cut-off is given here.

What was measured:
[1] = test system: HeLa; experiment: Cytotoxicity against human HeLa cells after 48 hrs by CellTiter-Glo assay; assay type: cell-based
Outline: (§1)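 Human cells seeded (2000 cells/well; A549 500 cells/well), 24 h at 37 °C, 5% CO2, then compounds added (final DMSO 1%), 1:3 dilution series from 100 µM, 48 h exposure. ATP read by CellTiter-Glo luminescence relative to DMSO-treated cells; DMSO (1%) negative and valinomycin (10 µM) positive controls; plates accepted at Z' > 0.5.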

[2] = target: ATP-dependent Clp protease proteolytic subunit (Escherichia coli (strain K12), UniProt P0A6G7); experiment: Inhibition of Escherichia coli C-terminal His6-tagged ClpP expressed Escherichia coli SG1146a using Suc-LY-AMC as substrate preincubated for 10 mins followed by substrate addition and measured over 1 hr by fluorescence assay
Sequence of ATP-dependent Clp protease proteolytic subunit (P0A6G7 whole entry): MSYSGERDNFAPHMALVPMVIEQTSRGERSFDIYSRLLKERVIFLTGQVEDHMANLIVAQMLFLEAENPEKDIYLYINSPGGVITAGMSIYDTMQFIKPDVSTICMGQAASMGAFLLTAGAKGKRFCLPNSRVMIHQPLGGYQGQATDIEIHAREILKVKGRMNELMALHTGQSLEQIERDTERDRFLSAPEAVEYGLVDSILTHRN
Outline: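 ClpP at 625 nM with compound serial dilutions (1:3 or 1:2) in 100 mM NaCl, 100 mM Hepes pH 7.5, 0.05% Brij 35, preincubated 10 min at 30 °C. Suc-LY-AMC added (75 µM), fluorescence (ex 350/em 435 nm) tracked 1 h at 30 °C against DMSO vehicle (2% v/v).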

[3] = target: ATP-dependent Clp protease proteolytic subunit (Escherichia coli (strain K12)) (UniProt P0A6G7); experiment: Inhibition of Escherichia coli C-terminal His6-tagged ClpP expressed Escherichia coli SG1146a at 200 uM using Suc-LY-AMC as substrate preincubated for 10 mins followed by substrate addition and measured over 1 hr by fluorescence assay relative to control
Sequence of ATP-dependent Clp protease proteolytic subunit (Escherichia coli (strain K12)) (P0A6G7 whole entry): as above
Outline: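 E. coli ClpP (625 nM) in 100 mM NaCl, 100 mM Hepes pH 7.5, 0.05% Brij 35, preincubated with compound (200 µM final, triplicates) 10 min at 30 °C. Suc-LY-AMC added (75 µM), fluorescence (ex 350/em 435 nm) followed over 1 h at 30 °C. Inhibition relative to 2% DMSO vehicle; Z-LY-CMK (200 µM) positive control; plates valid at Z' > 0.6.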

[4] = target: alpha-chymotrypsin (Bos taurus, UniProt P00766); experiment: Inhibition of bovine alpha-chymotrypsin assessed as residual activity at 200 uM relative to control; settings: cattle, read-out: Activity
Outline: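 Bovine α-chymotrypsin (40 nM) with compound at 200 µM and Suc-LY-AMC (100 µM) in 150 mM NaCl, 10 mM CaCl2, 50 mM Tris-HCl, 0.05% Brij 35. AMC fluorescence read-out; residual activity relative to control without compound.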

[5] = test system: HepG2; experiment: Cytotoxicity against human HepG2 cells after 48 hrs by CellTiter-Glo assay; assay type: cell-based; settings: HepG2, 48 h; outline: as §1
[6] = test system: A549; experiment: Cytotoxicity against human A549 cells after 48 hrs by CellTiter-Glo assay; assay type: cell-based; settings: A549, 48 h; outline: as §1
[7] = test system: Escherichia coli; experiment: Growth inhibition of ClpP-deficient Escherichia coli JW0427-1 at 100 uM under nitric oxide stress condition measured at 1 hr time interval for 15 to 24 hrs in presence of DPTA NONOate; assay type: functional, organism-based
Outline: (§2)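 E. coli BW25-113 and isogenic ΔclpP JW0427-1, grown overnight in MHB, diluted 1:100 in M9 + 10 mM glucose to OD600 ~0.3; assayed at OD600 0.1 with compound 100 µM, with or without DPTA NONOate (2 mM) for NO stress. 37 °C, 500 rpm; OD600 hourly for 15 or 24 h; mean of three independent experiments ± standard deviation.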

[8] = test system: Escherichia coli; experiment: Growth inhibition of wild-type Escherichia coli BW25113 at 100 uM measured at 1 hr time interval for 15 to 24 hrs; assay type: functional, organism-based; outline: as §2
[9] = target: ATP-dependent Clp protease proteolytic subunit (Escherichia coli (strain K12)) (UniProt P0A6G7); experiment: Reversible binding affinity to Escherichia coli C-terminal His6-tagged ClpP expressed Escherichia coli SG1146a up to 320 uM measured after cessation of compound treatment by SPR analysis
Outline: (§3)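 His-tagged E. coli ClpP amine-coupled to chip (80 µg/mL in 10 mM sodium acetate pH 4). Running buffer 150 mM NaCl, 10 mM Hepes, 3 mM EDTA, 0.05% Tween-20, 3.2% DMSO; 20 µL/min, 6 min injection, up to 300 s dissociation; 2.5–320 µM range. Reference-channel subtracted, DMSO/bulk-shift corrected; return to baseline after injection end judged.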

[10] = test system: Escherichia coli; experiment: Growth inhibition of wild-type Escherichia coli BW25113 at 100 uM under nitric oxide stress condition measured at 1 hr time interval for 15 to 24 hrs in presence of DPTA NONOate; assay type: functional, organism-based; outline: as §2
[11] = test system: Escherichia coli; experiment: Growth inhibition of ClpP-deficient Escherichia coli JW0427-1 at 100 uM measured at 1 hr time interval for 15 to 24 hrs; assay type: functional, organism-based; outline: as §2
[12] = test system: Escherichia coli ClpP (C-terminal His6-tagged); experiment: Selectivity index, ratio of EC50 for human A549 cells to IC50 for Escherichia coli C-terminal His6-tagged ClpP expressed Escherichia coli SG1146a; assay type: toxicity; settings: read-out: Selectivity Index
[13] = test system: Escherichia coli; experiment: Growth inhibition of tolC-deficient Escherichia coli JW5503 at 100 uM measured after 24 hrs relative to control; assay type: functional; settings: JW5503, 24 h, read-out: GI
Outline: (§4)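 Single colony in saline, adjusted in MHB; final inoculum 5x10^5 CFU/mL, compound 100 µM in triplicate, 2% DMSO and ciprofloxacin controls. 37 °C, 500 rpm shaking; OD600 at time 0 and later time points to quantify growth.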

[14] = test system: Escherichia coli; experiment: Growth inhibition of wild-type Escherichia coli BW25113 at 50 uM measured after 24 hrs in presence of efflux pump substrate PAbetaN relative to control; assay type: functional; settings: BW25113, 24 h, read-out: GI
Outline: (§5)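 E. coli BW25-113 wild type or ΔclpP JW0427-1 grown with compound (50 µM) plus efflux pump substrate PAβN (25 µg/ml); growth inhibition read as OD600 at 24 h, 37 °C with shaking.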

[15] = test system: Escherichia coli; experiment: Growth inhibition of ClpP-deficient Escherichia coli JW0427-1 at 50 uM measured after 24 hrs in presence of efflux pump substrate PAbetaN relative to control; assay type: functional; settings: JW0427-1, 24 h, read-out: GI; outline: as §5
[16] = test system: Staphylococcus aureus; experiment: Growth inhibition of Staphylococcus aureus ATCC 29213 at 100 uM measured after 24 hrs relative to control; assay type: functional; settings: ATCC 29213, 24 h, read-out: GI; outline: as §4
[17] = target: ATP-dependent Clp protease proteolytic subunit (Escherichia coli (strain K12)) (UniProt P0A6G7); experiment: Reversible binding affinity to Escherichia coli C-terminal His6-tagged ClpP expressed Escherichia coli SG1146a up to 80 uM measured after cessation of compound treatment by SPR analysis; outline: as §3

Structure (SMILES)	EC50 [1]	IC50 [2]	inhibition [3]	activity at 200 µM [4]	EC50 [5]	EC50 [6]	growth inhibition (GI) [7]	growth inhibition (GI) [8]	Activity [9]	growth inhibition (GI) [10]	growth inhibition (GI) [11]	selectivity ratio [12]	inhibition of growth at 100 µM [13]	inhibition of growth at 50 µM [14]	inhibition of growth at 50 µM [15]	inhibition of growth at 100 µM [16]	Activity [17]
COC(=O)NC(c1ccc(C(=N)N)cc1)P(=O)(Oc1ccccc1)Oc1ccccc1 (centres undefined)	≥ 100 µM	48.1 µM	93%	≥ 100%	≥ 100 µM	≥ 100 µM	–	–	–	–	–	–	–	–	–	–	–
Nc1cccc(C(NC(=O)OCc2ccccc2)P(=O)(Oc2ccccc2)Oc2ccccc2)c1 (centres undefined)	≥ 100 µM	0.5 µM	100%	17.9%	23.8 µM	27.5 µM	inactive	inactive	Active	Active	inactive	–	–	–	–	–	–
COc1cccc(C(NC(=O)OCc2ccccc2)P(=O)(Oc2ccccc2)Oc2ccccc2)n1 (centres undefined)	≥ 100 µM	38 µM	100%	≥ 100%	≥ 100 µM	≥ 100 µM	–	–	–	–	–	–	–	–	–	–	–
Nc1ccc(C(NC(=O)OCc2ccccc2)P(=O)(Oc2ccccc2)Oc2ccccc2)cc1 (centres undefined)	≥ 100 µM	39.8 µM	96%	≥ 100%	≥ 100 µM	57.8 µM	–	–	–	–	–	< 10	–	–	–	–	–
O=C(NC(c1ccc(NC(=O)C(F)(F)F)cc1)P(=O)(Oc1ccccc1)Oc1ccccc1)OCc1ccc2c(c1)OCO2 (centres undefined)	≥ 100 µM	8.2 µM	93%	46%	≥ 100 µM	41.5 µM	–	–	Active	–	–	< 10	–	–	–	–	–
CN(C)c1ccc(C(NC(=O)OCc2ccccc2)P(=O)(Oc2ccccc2)Oc2ccccc2)cc1 (centres undefined)	≥ 100 µM	0.6 µM	100%	≥ 100%	28.4 µM	65.6 µM	–	–	Active	–	–	–	–	–	–	–	–
N=C(N)c1ccc2cc(C(NC(=O)OCc3ccccc3)P(=O)(Oc3ccccc3)Oc3ccccc3)ccc2c1 (centres undefined)	19.9 µM	79.7 µM	81%	≥ 100%	28.3 µM	25.6 µM	–	–	–	–	–	–	98.9%	98.5%	99.4%	–	–
O=C(NC(Cc1ccc(C(F)(F)F)cc1)P(=O)(Oc1ccccc1)Oc1ccccc1)OCc1ccccc1 (centres undefined)	≥ 100 µM	14.2 µM	100%	93.9%	≥ 100 µM	≥ 100 µM	–	–	–	–	–	–	–	–	–	–	–
O=C(NC(CCc1ccc([N+](=O)[O-])cc1)P(=O)(Oc1ccccc1)Oc1ccccc1)OCc1ccccc1 (centres undefined)	≥ 100 µM	13.1 µM	100%	≥ 100%	≥ 100 µM	≥ 100 µM	–	–	–	–	–	–	–	–	–	–	–
N=C(N)N1CC(C(NC(=O)OCc2ccccc2)P(=O)(Oc2ccccc2)Oc2ccccc2)C1 (centres undefined)	≥ 100 µM	71.3 µM	100%	≥ 100%	≥ 100 µM	≥ 100 µM	–	–	–	–	–	–	99%	–	–	99.9%	–
C[C@H](NC(=O)[C@H](CO)NC(=O)c1cccs1)C(=O)NC(Cc1ccc(NC(=N)N)cc1)P(=O)(Oc1ccccc1)Oc1ccccc1 (some centres undefined)	≥ 100 µM	49.5 µM	90%	≥ 100%	≥ 100 µM	≥ 100 µM	–	–	–	–	–	–	–	–	–	–	–
O=C(NC(c1ccc(N2CCNCC2)cc1)P(=O)(Oc1ccccc1)Oc1ccccc1)OCc1ccccc1 (centres undefined)	8.6 µM	0.6 µM	100%	≥ 100%	1.1 µM	0.4 µM	–	–	–	–	–	–	69.9%	–	–	–	Active
O=C(NC(c1c[nH]c2ccc(Cl)cc12)P(=O)(Oc1ccccc1)Oc1ccccc1)OCc1ccccc1 (centres undefined)	19.9 µM	100 µM	88%	≥ 100%	10.5 µM	5.9 µM	–	–	–	–	–	–	–	–	–	–	–
